Experimental data taken from ChEMBL document CHEMBL4265981, “Design, synthesis, and biological evaluation of novel pan agonists of FFA1, PPARγ and PPARδ” (Eur J Med Chem, 2018).

Key:
[1] = target: T1, Free fatty acid receptor 1 (Homo sapiens, UniProt O14842); test: Agonist activity at human FFA1 expressed in CHO cells assessed as increase in intracellular Ca2+ flux after 1 hr by Fluo4-AM dye based FLIPR assay; assay type: functional, cell-based
Method in brief: (§1)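 CHO cells stably expressing human FFA1, seeded 16 h at 37 °C, washed with HBSS, then loaded 1 h at 37 °C with Fluo 4-AM (2.5 μg/mL), 2.5 mmol/L probenecid and 0.1% fatty acid-free BSA. Intracellular Ca2+ flux read by FLIPR after compound addition at various concentrations.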

[2] = target: T2, Peroxisome proliferator-activated receptor alpha (Homo sapiens, UniProt Q07869); test: Agonist activity at human GAL4 fused PPARalpha-LBD expressed in human HepG2 cells after 18 hrs by luciferase reporter gene assay; assay type: cell-based
T2 sequence (Q07869 whole entry): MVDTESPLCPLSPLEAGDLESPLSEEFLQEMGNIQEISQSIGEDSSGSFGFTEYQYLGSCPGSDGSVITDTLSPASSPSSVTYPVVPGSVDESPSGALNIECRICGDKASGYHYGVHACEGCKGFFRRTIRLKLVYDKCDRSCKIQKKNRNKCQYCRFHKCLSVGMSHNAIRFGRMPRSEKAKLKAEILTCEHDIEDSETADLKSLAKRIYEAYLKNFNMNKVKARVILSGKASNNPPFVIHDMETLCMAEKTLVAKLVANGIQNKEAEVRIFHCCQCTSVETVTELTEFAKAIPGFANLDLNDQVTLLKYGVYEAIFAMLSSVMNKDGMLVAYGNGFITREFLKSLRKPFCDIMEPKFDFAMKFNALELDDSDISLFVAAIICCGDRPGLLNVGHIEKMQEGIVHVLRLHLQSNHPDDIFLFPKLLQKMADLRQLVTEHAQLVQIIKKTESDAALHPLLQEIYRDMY
Method in brief: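 HepG2 cells plated 1 day ahead in antibiotic-free MEM, then run by the same GAL4 protocol: pBIND-PPAR construct plus pG5Luc reporter transfection, 18 h compound exposure at various concentrations. Firefly/renilla luciferase ratio scaled between no-compound and reference-agonist controls. EC50 is the mean of three determinations.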

[3] = target: T3, Peroxisome proliferator-activated receptor gamma (Homo sapiens, UniProt P37231); test: Agonist activity at human GAL4 fused PPARgamma-LBD expressed in HEK293 cells after 18 hrs by luciferase reporter gene assay; assay type: cell-based
T3 sequence (P37231 whole entry): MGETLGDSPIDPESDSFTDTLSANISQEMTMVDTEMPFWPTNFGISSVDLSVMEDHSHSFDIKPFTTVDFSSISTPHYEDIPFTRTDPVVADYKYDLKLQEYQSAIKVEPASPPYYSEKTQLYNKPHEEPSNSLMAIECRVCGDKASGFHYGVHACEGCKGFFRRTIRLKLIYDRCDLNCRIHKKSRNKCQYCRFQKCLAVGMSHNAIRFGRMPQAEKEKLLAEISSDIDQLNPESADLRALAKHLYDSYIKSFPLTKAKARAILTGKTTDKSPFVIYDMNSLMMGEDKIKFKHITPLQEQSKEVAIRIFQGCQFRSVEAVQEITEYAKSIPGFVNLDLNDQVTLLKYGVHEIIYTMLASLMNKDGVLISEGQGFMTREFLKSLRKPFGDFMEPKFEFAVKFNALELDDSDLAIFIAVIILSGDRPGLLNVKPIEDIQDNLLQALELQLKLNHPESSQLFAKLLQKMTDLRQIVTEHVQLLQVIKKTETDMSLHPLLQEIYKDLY
Method in brief: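 HEK293 cells plated 1 day ahead in antibiotic-free DMEM, transiently transfected with pBIND-PPARγ plus pG5Luc reporter (25 ng/well each). After 24 h, compounds added at various concentrations for 18 h. Dual firefly/renilla luciferase read-out, firefly normalized to renilla. % activation scaled between no-compound control and reference agonist; EC50 is the mean of three determinations.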

[4] = target: T4, Peroxisome proliferator-activated receptor delta (Homo sapiens, UniProt Q03181); test: Agonist activity at human GAL4 fused PPARdelta-LBD expressed in HEK293 cells after 18 hrs by luciferase reporter gene assay; assay type: cell-based
T4 sequence (Q03181 whole entry): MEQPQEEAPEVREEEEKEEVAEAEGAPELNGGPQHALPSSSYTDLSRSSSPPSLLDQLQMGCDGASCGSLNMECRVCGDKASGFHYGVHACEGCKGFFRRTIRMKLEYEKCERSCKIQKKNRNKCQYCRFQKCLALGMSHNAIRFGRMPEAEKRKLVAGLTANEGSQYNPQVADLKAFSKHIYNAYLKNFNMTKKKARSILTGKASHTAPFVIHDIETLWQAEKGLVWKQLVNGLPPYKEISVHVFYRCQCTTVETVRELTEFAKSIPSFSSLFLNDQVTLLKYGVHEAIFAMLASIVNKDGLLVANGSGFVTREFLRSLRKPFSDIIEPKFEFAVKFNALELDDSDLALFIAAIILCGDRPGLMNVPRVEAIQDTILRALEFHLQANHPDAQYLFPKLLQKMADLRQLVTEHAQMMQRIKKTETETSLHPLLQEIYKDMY

[5] = target: T1, Free fatty acid receptor 1; test: Agonist activity at FFA1 (unknown origin); assay type: functional; method in brief: as §1
Mus musculus [6] = test: Hypoglycemic activity in ICR mouse assessed as decrease in blood glucose AUC (0 to 120 mins) at 30 mg/kg, po administered 30 mins prior to glucose load by OGTT relative to control; assay type: functional; set-up: scale not given: the % may be the effect or the level left
Method in brief: (§2)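 Male ICR mice (18–22 g), acclimatized 1 week. Single oral dose (10, 30, 100 or 20 mg/kg) in 0.5% carboxymethylcellulose/methylcellulose vehicle, given 30 min before an oral glucose load of 3 g/kg. Blood glucose measured by test strip at −30, 0, 15, 30, 60 and 120 min. AUC0–120 min compared with vehicle.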

Mus musculus [7] = test: Hypoglycemic activity in ob/ob mouse assessed as decrease in blood glucose AUC (0 to 120 mins) at 100 mg/kg, po bid administered via gavage 30 mins prior to glucose load by OGTT relative to control; assay type: functional; set-up: scale not given: the % may be the effect or the level left
Method in brief: (§3)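 Male ob/ob mice, six weeks old, acclimatized 1 week. Dosed by gavage twice daily for 5 days with 100 or 40 mg/kg, or with 0.5% methylcellulose vehicle. OGTT on days 0 and 5: overnight fast, dose, then oral glucose 3 g/kg 30 min later. Tail-tip blood glucose by strip at −30, 0, 15, 30, 60 and 120 min. n = 6/group, mean ± SD, Student's t test.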

Mus musculus [8] = test: Hypoglycemic activity in ICR mouse assessed as decrease in plasma glucose level administered orally 30 mins prior to glucose load and measured after 120 mins by OGTT; assay type: functional, organism-based; method in brief: as §2
Mus musculus [9] = test: Hypoglycemic activity in ICR mouse assessed as decrease in blood glucose AUC (0 to 120 mins) at 100 mg/kg, po administered 30 mins prior to glucose load by OGTT relative to control; assay type: functional; set-up: scale not given: the % may be the effect or the level left; method in brief: as §2
Mus musculus [10] = test: Hypoglycemic activity in ob/ob mouse assessed as decrease in blood glucose AUC (0 to 120 mins) at 100 mg/kg, po bid administered via gavage for 5 days starting at 30 mins prior to glucose load by OGTT relative to control; assay type: functional; set-up: scale not given: the % may be the effect or the level left; method in brief: as §3
Mus musculus [11] = test: Hypoglycemic activity in ICR mouse assessed as decrease in blood glucose AUC (0 to 120 mins) at 10 mg/kg, po administered 30 mins prior to glucose load by OGTT relative to control; assay type: functional; set-up: scale not given: the % may be the effect or the level left; method in brief: as §2
Mus musculus [12] = test: Hypoglycemic activity in ob/ob mouse assessed as decrease in blood glucose AUC (0 to 120 mins) at 40 mg/kg, po bid administered via gavage for 5 days starting at 30 mins prior to glucose load by OGTT relative to control; assay type: functional; set-up: scale not given: the % may be the effect or the level left; method in brief: as §3
Mus musculus [13] = test: Hypoglycemic activity in ob/ob mouse assessed as decrease in blood glucose AUC (0 to 120 mins) at 40 mg/kg, po bid administered via gavage 30 mins prior to glucose load by OGTT relative to control; assay type: functional; set-up: scale not given: the % may be the effect or the level left; method in brief: as §3
Mus musculus [14] = test: Hypoglycemic activity in ICR mouse assessed as decrease in blood glucose AUC (0 to 120 mins) at 20 mg/kg, po administered 30 mins prior to glucose load by OGTT relative to control; assay type: functional; set-up: scale not given: the % may be the effect or the level left; method in brief: as §2

T1 sequence (O14842 whole entry): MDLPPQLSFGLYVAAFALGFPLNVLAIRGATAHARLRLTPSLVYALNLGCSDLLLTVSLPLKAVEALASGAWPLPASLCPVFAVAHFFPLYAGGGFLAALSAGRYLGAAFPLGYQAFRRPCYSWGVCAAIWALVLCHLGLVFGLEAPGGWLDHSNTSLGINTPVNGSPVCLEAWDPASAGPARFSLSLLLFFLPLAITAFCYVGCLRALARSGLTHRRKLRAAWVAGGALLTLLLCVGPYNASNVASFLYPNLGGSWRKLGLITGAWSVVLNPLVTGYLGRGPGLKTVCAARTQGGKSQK

EC50 [1] | EC50 [2] | EC50 [3] | EC50 [4] | SMILES | further results
3.28 µM | > 10 µM | 1.92 µM | 4.56 µM | [2H]C([2H])(Cc1ccc(OCCCOc2cccc(Cl)c2)cc1)C(=O)O | 
3.59 µM | > 10 µM | 1.75 µM | 2.42 µM | Cc1cccc(OCCCOc2ccc3c(c2)OCC3CC(=O)O)c1 (stereo unspecified) | 
3.45 µM | > 10 µM | 1.67 µM | 2.37 µM | O=C(O)CC1COc2cc(OCCCOc3cccc(Br)c3)ccc21 (stereo unspecified) | 
3.07 µM | > 10 µM | 1.69 µM | 2.16 µM | O=C(O)CC1COc2cc(OCCCOc3cccc(Cl)c3)ccc21 (stereo unspecified) | 
> 10 µM | > 10 µM | 5.26 µM | 3.26 µM | O=C(O)CC1COc2cc(OCCCOc3ccccc3)ccc21 (stereo unspecified) | 
4.26 µM | 7.31 µM | 2.97 µM | 1.98 µM | O=C(O)CC1COc2cc(OCCCOc3ccc(-c4ccccc4)cc3)ccc21 (stereo unspecified) | 
3.02 µM | > 10 µM | 1.75 µM | 4.84 µM | CC(C)(C)c1cccc(OCCCOc2ccc3c(c2)OCC3CC(=O)O)c1 (stereo unspecified) | 
> 10 µM | > 10 µM | 2.67 µM | 2.09 µM | O=C(O)CC1COc2cc(OCCCOc3ccccc3F)ccc21 (stereo unspecified) | 
2.76 µM | > 10 µM | 1.85 µM | 5.49 µM | O=C(O)CC1COc2cc(OCCCOc3cccc(-c4ccccc4)c3)ccc21 (stereo unspecified) | 
> 10 µM | 5.26 µM | 4.56 µM | 1.52 µM | Cc1cc(OCCCOc2ccc(-c3ccccc3)cc2)ccc1OCC(=O)O | 
> 10 µM | > 10 µM | > 10 µM | > 10 µM | O=C(O)CS(=O)(=O)c1ccc(OCCCOc2cccc(Cl)c2)cc1 | 
 |  |  |  | CC#C[C@@H](CC(=O)O)c1ccc(OCCCOc2cccc(Cl)c2)cc1 | EC50 [5]: 0.01 µM
> 10 µM | > 10 µM | 1.54 µM | 1.73 µM | Cc1cc(OCCCOc2cccc(Cl)c2)ccc1OCC(=O)O | 
8.45 µM | > 10 µM | 3.17 µM | 3.35 µM | O=C(O)COc1ccc(OCCCOc2cccc(Cl)c2)cc1F | 
2.38 µM | > 10 µM | 1.43 µM | 1.75 µM | O=C(O)C[C@@H]1COc2cc(OCCCOc3cccc(Cl)c3)ccc21 | Activity (Mus musculus [6]): 8.1%; Activity (Mus musculus [7]): 7.6%; Activity (Mus musculus [8]): Dose-dependent effect; Activity (Mus musculus [9]): 18.6%; Activity (Mus musculus [10]): 17.3%; Activity (Mus musculus [11]): 1.1%
 |  |  |  | Cc1cc(OCCCS(C)(=O)=O)cc(C)c1-c1cccc(COc2ccc3c(c2)OC[C@H]3CC(=O)O)c1 | Activity (Mus musculus [12]): 20.2%; Activity (Mus musculus [13]): 13.1%; Activity (Mus musculus [14]): -26.9%
3.85 µM | > 10 µM | 2.03 µM | 9.57 µM | CC(C)(C)c1cccc(OCCOc2ccc3c(c2)OCC3CC(=O)O)c1 (stereo unspecified) | 
> 10 µM | > 10 µM | > 10 µM | 0.17 µM | O=C(O)C[C@@H]1CCc2cc(OCCCOc3ccccc3)ccc21 | 
7.62 µM | > 10 µM | 1.81 µM | 1.95 µM | Cc1ccc(OCCCOc2ccc3c(c2)OCC3CC(=O)O)cc1 (stereo unspecified) | 
> 10 µM | > 10 µM | 7.75 µM | 7.93 µM | O=C(O)CC1COc2cc(OCCOc3ccccc3)ccc21 (stereo unspecified) | 
> 10 µM | > 10 µM | 2.02 µM | 1.93 µM | Cc1ccccc1OCCCOc1ccc2c(c1)OCC2CC(=O)O (stereo unspecified) | 
